# Laboratory results published in ChEMBL document CHEMBL2331302, “Selection of heptapeptides that bind helix 69 of bacterial 23S ribosomal RNA” (Bioorg Med Chem, 2013).
# The source made the active and inactive calls. No cut-off for these calls is given here.
# Key:
# [1] = test system: Escherichia coli; experiment: Binding affinity to wild type Escherichia coli 5'-fluorescein-tagged H69 RNA after 24 hrs by fluorescein-based bead assay relative to control
# How it was run: (§1)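 TentaGel beads carrying peptide with a free N-terminus were blocked 3 h in SuperBlock (PBS, 0.05% Tween-20) and water-washed. About 10–12 beads were incubated with 15 μL of 1 μM 5′-fluorescein-labelled RNA in 10 mM HEPES for 24 h at 4 °C with shaking, repeated 4× with fresh RNA. Beads were water-washed and imaged by fluorescence microscopy. Peptide-free beads gave background.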
# [2] = organism: Homo sapiens; experiment: Binding affinity to human 5'-fluorescein-tagged TAR RNA after 24 hrs by fluorescein-based bead assay; how it was run: as §1
# [3] = test system: Escherichia coli; experiment: Binding affinity to wild type Escherichia coli Qdot-labeled H69 RNA after 16 hrs by fluorescein-based bead assay
# How it was run: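 1 nM fluorescein-H69 was pre-incubated 1 h with 1 nM anti-fluorescein Qdot 655, then with beads for 16 h at 4 °C. Beads were washed, and red and green per-bead pixel intensities (1–255 scale) quantified against no-peptide beads.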
# [4] = test system: Escherichia coli; experiment: Selectivity ratio of Kd for Escherichia coli H69-UUU RNA to Kd for wild type Escherichia coli H69 RNA
# [5] = organism: Homo sapiens; experiment: Binding affinity to human 5'-fluorescein-tagged 18s RNA after 24 hrs by fluorescein-based bead assay; how it was run: as §1
# [6] = test system: Escherichia coli; experiment: Selectivity ratio of apparent Kd for Escherichia coli helix 31 at pH 7 to apparent Kd for wild type Escherichia coli H69 RNA at pH 7
# How it was run: (§2)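 The ratio compares apparent Kd for each RNA with that for modified wild-type H69, both for 1:1 complexes from ESI-MS at pH 7.0. Conditions: 150 mM ammonium acetate, 25% 2-propanol, 1–3 μM RNA, 0–120 μM amidated peptide, fraction bound fitted by a quadratic equation.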
# [7] = test system: Escherichia coli; experiment: Selectivity ratio of apparent Kd for Escherichia coli H69-UUU RNA at 4- charge state at pH 7 to apparent Kd for wild type Escherichia coli H69 RNA at 4- charge state at pH 7; how it was run: as §2
# [8] = Binding affinity to Escherichia coli H69-UUU RNA at 4- charge state at pH 7 after 30 mins by ESI-MS analysis; conditions: read-out: Kd(app)
# How it was run: (§3)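 ESI-MS titration of free amidated peptide (0–120 μM) with 1–3 μM RNA (50 μL) in 150 mM ammonium acetate, pH 7.0 or 5.2, 25% 2-propanol. Summed peak areas of complexes (1:1, 1:2, Na+/K+ adducts) over free plus complexed RNA give fraction bound, either per charge state (4−, 5−) or all states. Apparent Kd comes from a quadratic fit, three independent experiments.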
# [9] = Selectivity ratio of apparent Kd for human H69 RNA at pH 7 to apparent Kd for wild type Escherichia coli H69 RNA at pH 7; how it was run: as §2
# [10] = test system: Escherichia coli; experiment: Selectivity ratio of apparent Kd for Escherichia coli H69-U2(pseudouridine) RNA at 4- charge state at pH 7 to apparent Kd for wild type Escherichia coli H69 RNA at 4- charge state at pH 7; how it was run: as §2
# [11] = Binding affinity to Escherichia coli H69-UUU RNA at 4- charge state at pH 5.2 after 30 mins by ESI-MS analysis; conditions: read-out: Kd(app); how it was run: as §3
# [12] = test system: Escherichia coli; experiment: Ratio of apparent Kd for wild type Escherichia coli H69-UUU RNA at 4- charge state at pH 5.2 to apparent Kd for wild type Escherichia coli H69-UUU RNA at 4- charge state at pH 7
# How it was run: (§4)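 The ratio compares apparent Kd for the 4− charge-state 1:1 complex from ESI-MS titrations at pH 5.2 and pH 7.0. Conditions: 150 mM ammonium acetate, 25% 2-propanol, 1–3 μM RNA, 0–120 μM amidated peptide, quadratic fit.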
# [13] = Binding affinity to Escherichia coli helix 31 at pH 7 after 30 mins by ESI-MS analysis; conditions: read-out: Kd(app); how it was run: as §3
# [14] = test system: Escherichia coli; experiment: Selectivity ratio of apparent Kd for Escherichia coli H69-pseudouridineUpseudouridine RNA at 4- charge state at pH 7 to apparent Kd for wild type Escherichia coli H69 RNA at 4- charge state at pH 7
# [15] = Binding affinity to Escherichia coli A-site 16s rRNA at pH 7 after 30 mins by ESI-MS analysis; conditions: read-out: Kd(app); how it was run: as §3
# [16] = Binding affinity to Escherichia coli H69-2(pseudouridine)U RNA at 4- charge state at pH 7 after 30 mins by ESI-MS analysis; conditions: read-out: Kd(app); how it was run: as §3
# [17] = test system: Escherichia coli; experiment: Ratio of apparent Kd for wild type Escherichia coli H69 RNA at 4- charge state at pH 5.2 to apparent Kd for wild type Escherichia coli H69 RNA at 4- charge state at pH 7; how it was run: as §4
# [18] = Binding affinity to Escherichia coli H69-pseudouridineUpseudouridine RNA at 4- charge state at pH 7 after 30 mins by ESI-MS analysis; conditions: read-out: Kd(app)
# How it was run: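 ESI-MS on a tandem quadrupole instrument: 1–3 μM RNA with 0–120 μM amidated peptide in 150 mM ammonium acetate, pH 7.0, 25% 2-propanol. Summed peak areas of free RNA and 1:1 complex (with Na+/K+ adducts) at the 4− charge state were used to get the fraction bound. Apparent Kd came from a quadratic-equation non-linear fit. Three independent experiments were run.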
# [19] = test system: Escherichia coli; experiment: Selectivity ratio of apparent Kd for Escherichia coli A-site 16s rRNA at pH 7 to apparent Kd for wild type Escherichia coli H69 RNA at pH 7; how it was run: as §2
# [20] = test system: Escherichia coli; experiment: Selectivity ratio of apparent Kd for Escherichia coli H69-2(pseudouridine)U RNA at 4- charge state at pH 7 to apparent Kd for wild type Escherichia coli H69 RNA at 4- charge state at pH 7; how it was run: as §2
# [21] = Binding affinity to wild type Escherichia coli H69 RNA at 4- charge state at pH 5.2 after 30 mins by ESI-MS analysis; conditions: read-out: Kd(app); how it was run: as §3
# [22] = Binding affinity to Escherichia coli H69-U2(pseudouridine) RNA at 4- charge state at pH 7 after 30 mins by ESI-MS analysis; conditions: read-out: Kd(app); how it was run: as §3
# [23] = Binding affinity to human H69 RNA at pH 7 after 30 mins by ESI-MS analysis; conditions: read-out: Kd(app); how it was run: as §3
compound,measurement,setting,value
H-STYTSVS-OH,Activity,[1],Active
same,Activity,[2],Active
same,Activity,[3],Active
NC[C@@H]1O[C@H](O[C@H]2[C@@H](O)[C@H](O[C@@H]3[C@@H](O)[C@H](N)C[C@H](N)[C@H]3O[C@H]3O[C@H](CO)[C@@H](O)[C@H](O)[C@H]3N)O[C@@H]2CO)[C@H](N)[C@@H](O)[C@@H]1O,Selectivity ratio,[4],2
H-NQVANHQ-OH,Activity,[1],Active
same,Activity,[5],inactive
same,Activity,[2],inactive
same,Activity,[3],Active
H-NQVANHQ-NH2,Selectivity ratio,[6],3
same,Selectivity ratio,[7],1.6
same,Kd,[8],19 µM
same,Selectivity ratio,[9],4
same,Selectivity ratio,[10],2.3
same,Kd,[11],31 µM
same,Ratio,[12],1.6
same,Kd,[13],33 µM
same,Selectivity ratio,[14],2.3
same,Kd,[15],49 µM
same,Kd,[16],28 µM
same,Ratio,[17],2.8
same,Kd,[18],28 µM
same,Selectivity ratio,[19],4
same,Selectivity ratio,[20],2.3
same,Kd,[21],34 µM
same,Kd,[22],28 µM
same,Kd,[23],50 µM
